pIC50: −log10 of the molar value. The source made the active and inactive calls. No cut-off for these calls is given here.
Tests used:
[1] = Inhibition of gamma-secretase-mediated cleavage of human APP Swedish and London mutation expressed in HEK293 cell membrane; assay type: cell-based
[2] = Inhibition of gamma-secretase-mediated cleavage of human APP Swedish and London mutation expressed in HEK293 cells assessed as reduction in amyloid beta42 production after 4 hrs by ECL technology; assay type: cell-based
[3] = Inhibition of gamma-secretase-mediated cleavage of human APP Swedish and London mutation expressed in HEK293 cells assessed as reduction in amyloid beta40 production after 4 hrs by ECL technology; assay type: cell-based
Procedure, shortened: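 HEK293 cells expressing human APP with Swedish and London mutations were given fresh medium and incubated with inhibitor for 4 h. Ab40 was measured in 10 microliters of conditioned medium by ECL. Values are means of n = 2.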

[4] = Permeability across human Caco-2 cells; assay type: ADME, cell-based; details: read-out: permeability
[5] = Binding affinity to p-glycoprotein
Cytochrome P450 3A4 = Cytochrome P450 3A4 (Homo sapiens, UniProt P08684); experiment: Inhibition of CYP3A4 preincubated for 30 mins; assay type: ADME
Sequence of Cytochrome P450 3A4 (P08684 whole entry): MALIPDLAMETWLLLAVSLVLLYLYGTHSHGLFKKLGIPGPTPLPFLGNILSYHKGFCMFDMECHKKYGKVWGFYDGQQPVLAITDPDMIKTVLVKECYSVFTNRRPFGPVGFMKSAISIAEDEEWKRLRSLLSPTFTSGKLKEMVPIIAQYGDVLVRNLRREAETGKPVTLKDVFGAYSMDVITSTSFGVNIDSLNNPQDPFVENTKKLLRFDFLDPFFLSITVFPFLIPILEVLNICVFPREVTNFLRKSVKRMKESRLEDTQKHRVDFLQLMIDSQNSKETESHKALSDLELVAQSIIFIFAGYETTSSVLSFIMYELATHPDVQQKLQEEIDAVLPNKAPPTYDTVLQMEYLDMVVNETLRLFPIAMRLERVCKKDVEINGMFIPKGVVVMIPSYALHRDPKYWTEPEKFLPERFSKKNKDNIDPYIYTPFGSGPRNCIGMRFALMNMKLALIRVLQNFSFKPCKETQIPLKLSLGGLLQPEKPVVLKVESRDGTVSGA
Procedure, shortened: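 CYP3A4 inhibition was determined after the compound was pre-incubated for 30 min.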

[6] = AUC in rat at 10 mg/kg, po after 6 hrs; assay type: ADME, organism-based; design: time < 6 hr, dose 10 mg/kg, route oral; details: plasma
Procedure, shortened: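 Rats were dosed orally at 10 mpk in 20% HPBCD. AUC was measured over 6 h by the cassette-accelerated rapid rat screen (CARRS).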

[7] = Drug level in rat brain at 10 mg/kg, po after 6 hrs; assay type: ADME, organism-based; design: dose 10 mg/kg, route oral; details: read-out: Drug uptake
[8] = Ratio of drug level in brain to plasma in rat at 10 mg/kg, po; assay type: ADME, organism-based; design: dose 10 mg/kg, route oral
[9] = molecular target: Voltage-gated inwardly rectifying potassium channel KCNH2 (Homo sapiens, UniProt Q12809); experiment: Inhibition of human ERG at 30 uM
Sequence of Voltage-gated inwardly rectifying potassium channel KCNH2 (Q12809 whole entry): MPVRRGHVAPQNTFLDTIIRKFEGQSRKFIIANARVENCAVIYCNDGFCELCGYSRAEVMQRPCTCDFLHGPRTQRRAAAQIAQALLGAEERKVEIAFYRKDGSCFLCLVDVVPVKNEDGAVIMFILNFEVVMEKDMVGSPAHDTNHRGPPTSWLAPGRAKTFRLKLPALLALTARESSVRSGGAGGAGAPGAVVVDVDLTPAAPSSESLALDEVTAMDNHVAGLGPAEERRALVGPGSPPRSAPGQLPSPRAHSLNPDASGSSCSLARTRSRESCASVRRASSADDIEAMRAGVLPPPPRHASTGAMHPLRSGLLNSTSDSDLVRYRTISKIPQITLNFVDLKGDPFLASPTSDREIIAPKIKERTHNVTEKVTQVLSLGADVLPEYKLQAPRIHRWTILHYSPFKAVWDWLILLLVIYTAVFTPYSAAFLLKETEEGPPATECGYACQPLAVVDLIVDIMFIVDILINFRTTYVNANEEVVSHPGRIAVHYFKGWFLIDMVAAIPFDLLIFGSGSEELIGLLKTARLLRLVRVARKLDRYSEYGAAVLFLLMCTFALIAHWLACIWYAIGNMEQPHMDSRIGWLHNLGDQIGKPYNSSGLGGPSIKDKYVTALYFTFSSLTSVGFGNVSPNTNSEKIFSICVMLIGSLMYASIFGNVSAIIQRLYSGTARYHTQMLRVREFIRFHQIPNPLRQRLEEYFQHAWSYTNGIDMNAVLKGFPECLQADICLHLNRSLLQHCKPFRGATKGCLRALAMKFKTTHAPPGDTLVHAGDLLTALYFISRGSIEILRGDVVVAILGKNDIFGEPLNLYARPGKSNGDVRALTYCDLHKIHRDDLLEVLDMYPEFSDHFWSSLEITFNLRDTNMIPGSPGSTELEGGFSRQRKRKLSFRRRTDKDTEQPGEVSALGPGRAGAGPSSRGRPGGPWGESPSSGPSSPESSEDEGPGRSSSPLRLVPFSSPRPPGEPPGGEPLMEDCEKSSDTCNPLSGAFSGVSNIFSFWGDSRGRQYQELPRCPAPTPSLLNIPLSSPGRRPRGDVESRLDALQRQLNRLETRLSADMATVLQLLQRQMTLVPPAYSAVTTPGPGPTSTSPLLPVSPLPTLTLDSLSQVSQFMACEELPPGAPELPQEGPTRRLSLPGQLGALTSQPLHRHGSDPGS

Homo sapiens = organism: Homo sapiens; experiment: Protein binding in human plasma; details: read-out: PPB (converted)
Mus musculus [10] = experiment: Reduction of amyloid beta40 level in non-transgenic mouse plasma at 10 mg/kg, po after 3 hrs; assay type: functional
Mus musculus [11] = experiment: Reduction of amyloid beta40 level in non-transgenic mouse brain at 10 mg/kg, po after 3 hrs; assay type: functional

| Compound | pIC50 [1] | pIC50 [2] | pIC50 [3] | other results |
| --- | --- | --- | --- | --- |
| CS(=O)(=O)NC[C@@H]1CCC[C@@]2(S(=O)(=O)c3ccc(Cl)cc3)c3c(F)ccc(F)c3OC[C@@H]12 | 8.60 | 8.70 | 8.70 | – |
| CCN(C[C@@H]1CCC[C@@]2(S(=O)(=O)c3ccc(Cl)cc3)c3c(F)ccc(F)c3OC[C@@H]12)S(=O)(=O)CC | 7.80 | 8.15 | 7.82 | – |
| O=S(=O)(NC[C@@H]1CCC[C@@]2(S(=O)(=O)c3ccc(Cl)cc3)c3c(F)ccc(F)c3OC[C@@H]12)C1CCCCC1 | 7.26 | 7.70 | 7.22 | – |
| CCCS(=O)(=O)NC[C@@H]1CCC[C@@]2(S(=O)(=O)c3ccc(Cl)cc3)c3c(F)ccc(F)c3OC[C@@H]12 | 8.26 | 8.22 | 7.92 | – |
| CN(C)S(=O)(=O)NC[C@@H]1CCC[C@@]2(S(=O)(=O)c3ccc(Cl)cc3)c3c(F)ccc(F)c3OC[C@@H]12 | 8.57 | 9.00 | 8.70 | – |
| O=S(=O)(NC[C@@H]1CCC[C@@]2(S(=O)(=O)c3ccc(Cl)cc3)c3c(F)ccc(F)c3OC[C@@H]12)c1ccccc1 | 7.21 | 7.34 | 6.89 | – |
| O=S(=O)(NC[C@@H]1CCC[C@@]2(S(=O)(=O)c3ccc(Cl)cc3)c3c(F)ccc(F)c3OC[C@@H]12)N1CCCCC1 | 8.22 | 7.96 | 7.72 | – |
| CCN(C[C@@H]1CCC[C@@]2(S(=O)(=O)c3ccc(C(F)(F)F)cc3)c3c(F)ccc(F)c3OC[C@@H]12)S(=O)(=O)C(F)(F)F | 7.01 | 7.68 | 7.38 | – |
| O=S1(=O)CCCN1C[C@@H]1CCC[C@@]2(S(=O)(=O)c3ccc(C(F)(F)F)cc3)c3c(F)ccc(F)c3OC[C@@H]12 | 7.05 | 7.60 | 7.14 | – |
| CCS(=O)(=O)NC[C@@H]1CCC[C@@]2(S(=O)(=O)c3ccc(C(F)(F)F)cc3)c3c(F)ccc(F)c3OC[C@@H]12 | 7.70 | 8.80 | 8.26 | – |
| NS(=O)(=O)NC[C@@H]1CCC[C@@]2(S(=O)(=O)c3ccc(C(F)(F)F)cc3)c3c(F)ccc(F)c3OC[C@@H]12 | 7.73 | 8.40 | 8.22 | – |
| CS(=O)(=O)NC[C@@H]1CCC[C@@]2(S(=O)(=O)c3ccc(C(F)(F)F)cc3)c3c(F)ccc(F)c3OC[C@@H]12 | 7.89 | 8.44 | 7.92 | Papp [4]: 42.1 ×10⁻⁶ cm/s; Activity [5]: inactive; IC50 (Cytochrome P450 3A4): > 30000 nM; AUC at 6 h [6]: 2010 ng·h/mL; concentration at 6 h [7]: 80 ng/g; Kp [8]: 0.73; inhibition (INH) [9]: Not Active; fraction unbound (Homo sapiens): 0.019 |
| O=S1(=O)NCCN1C[C@@H]1CCC[C@@]2(S(=O)(=O)c3ccc(C(F)(F)F)cc3)c3c(F)ccc(F)c3OC[C@@H]12 | 7.42 | – | – | – |
| O=S(=O)(NC[C@@H]1CCC[C@@]2(S(=O)(=O)c3ccc(Cl)cc3)c3c(F)ccc(F)c3OC[C@@H]12)C(F)(F)F | 7.92 | 8.05 | 7.74 | inhibition in vivo at 10 mg/kg (Mus musculus [10]): 86%; inhibition in vivo at 10 mg/kg (Mus musculus [11]): 48% |
| CN(C)S(=O)(=O)NC[C@@H]1CCC[C@@]2(S(=O)(=O)c3ccc(C(F)(F)F)cc3)c3c(F)ccc(F)c3OC[C@@H]12 | 8.17 | 8.27 | 7.90 | – |
| O=S(=O)(NC[C@@H]1CCC[C@@]2(S(=O)(=O)c3ccc(Cl)cc3)c3c(F)ccc(F)c3OC[C@@H]12)c1cccs1 | 7.78 | 7.74 | 7.35 | – |
| CCOC(=O)CCS(=O)(=O)NC[C@@H]1CCC[C@@]2(S(=O)(=O)c3ccc(Cl)cc3)c3c(F)ccc(F)c3OC[C@@H]12 | 8.70 | 8.52 | 8.40 | – |
| NS(=O)(=O)NC[C@@H]1CCC[C@@]2(S(=O)(=O)c3ccc(Cl)cc3)c3c(F)ccc(F)c3OC[C@@H]12 | 8.70 | 9.00 | 9.00 | – |
| O=S(=O)(CC(F)(F)F)NC[C@@H]1CCC[C@@]2(S(=O)(=O)c3ccc(C(F)(F)F)cc3)c3c(F)ccc(F)c3OC[C@@H]12 | 7.60 | 8.10 | 7.64 | – |
| CCN(C[C@@H]1CCC[C@@]2(S(=O)(=O)c3ccc(Cl)cc3)c3c(F)ccc(F)c3OC[C@@H]12)S(C)(=O)=O | 8.26 | 8.30 | 7.92 | – |
| CCS(=O)(=O)N(C[C@@H]1CCC[C@@]2(S(=O)(=O)c3ccc(C(F)(F)F)cc3)c3c(F)ccc(F)c3OC[C@@H]12)C1CC1 | 7.55 | 7.85 | 7.53 | – |

| Compound | pIC50 [1] | pIC50 [2] | pIC50 [3] | other results |
| --- | --- | --- | --- | --- |
| O=S(=O)(NC[C@@H]1CCC[C@@]2(S(=O)(=O)c3ccc(Cl)cc3)c3c(F)ccc(F)c3OC[C@@H]12)c1c(F)cccc1F | 7.89 | 7.77 | 7.49 | – |
| CCS(=O)(=O)NC[C@@H]1CCC[C@@]2(S(=O)(=O)c3ccc(Cl)cc3)c3c(F)ccc(F)c3OC[C@@H]12 | 8.80 | 8.70 | 8.40 | – |
| CCCCS(=O)(=O)NC[C@@H]1CCC[C@@]2(S(=O)(=O)c3ccc(Cl)cc3)c3c(F)ccc(F)c3OC[C@@H]12 | 7.89 | 7.89 | 7.54 | – |
| O=S(=O)(NC[C@@H]1CCC[C@@]2(S(=O)(=O)c3ccc(C(F)(F)F)cc3)c3c(F)ccc(F)c3OC[C@@H]12)C1CC1 | 7.71 | 8.20 | 7.76 | – |
| CS(=O)(=O)N(C[C@@H]1CCC[C@@]2(S(=O)(=O)c3ccc(Cl)cc3)c3c(F)ccc(F)c3OC[C@@H]12)C1CC1 | 8.48 | 8.40 | 8.22 | – |
| O=S(=O)(CC(F)(F)F)NC[C@@H]1CCC[C@@]2(S(=O)(=O)c3ccc(Cl)cc3)c3c(F)ccc(F)c3OC[C@@H]12 | 8.11 | 8.40 | 7.80 | – |
| O=S(=O)(NC[C@@H]1CCC[C@@]2(S(=O)(=O)c3ccc(Cl)cc3)c3c(F)ccc(F)c3OC[C@@H]12)C1CC1 | 8.51 | 8.40 | 8.40 | – |
| O=S(=O)(N(C[C@@H]1CCC[C@@]2(S(=O)(=O)c3ccc(C(F)(F)F)cc3)c3c(F)ccc(F)c3OC[C@@H]12)C1CC1)C(F)(F)F | 7.45 | 7.85 | 7.82 | – |
| CS(=O)(=O)N(C[C@@H]1CCC[C@@]2(S(=O)(=O)c3ccc(C(F)(F)F)cc3)c3c(F)ccc(F)c3OC[C@@H]12)C1CC1 | 8.24 | 8.22 | 8.05 | – |
| O=S(=O)(NC[C@@H]1CCC[C@@]2(S(=O)(=O)c3ccc(Cl)cc3)c3c(F)ccc(F)c3OC[C@@H]12)N1CCOCC1 | 8.47 | 8.52 | 8.22 | – |
| CCN(C[C@@H]1CCC[C@@]2(S(=O)(=O)c3ccc(Cl)cc3)c3c(F)ccc(F)c3OC[C@@H]12)S(=O)(=O)C1CC1 | 7.69 | 8.05 | 7.60 | – |
| O=S(=O)(N(C[C@@H]1CCC[C@@]2(S(=O)(=O)c3ccc(Cl)cc3)c3c(F)ccc(F)c3OC[C@@H]12)C1CC1)C(F)(F)F | 7.82 | 8.05 | 7.68 | – |
| CCN(CC)S(=O)(=O)NC[C@@H]1CCC[C@@]2(S(=O)(=O)c3ccc(Cl)cc3)c3c(F)ccc(F)c3OC[C@@H]12 | 8.05 | 8.52 | 8.22 | – |
| O=S1(=O)CCCCN1C[C@@H]1CCC[C@@]2(S(=O)(=O)c3ccc(C(F)(F)F)cc3)c3c(F)ccc(F)c3OC[C@@H]12 | 6.91 | – | – | – |
| CCN(C[C@@H]1CCC[C@@]2(S(=O)(=O)c3ccc(C(F)(F)F)cc3)c3c(F)ccc(F)c3OC[C@@H]12)S(=O)(=O)C1CC1 | 7.08 | 7.68 | 7.33 | – |
| CC(C)S(=O)(=O)NC[C@@H]1CCC[C@@]2(S(=O)(=O)c3ccc(Cl)cc3)c3c(F)ccc(F)c3OC[C@@H]12 | 8.28 | 8.30 | 7.92 | – |
| CCN(C[C@@H]1CCC[C@@]2(S(=O)(=O)c3ccc(C(F)(F)F)cc3)c3c(F)ccc(F)c3OC[C@@H]12)S(C)(=O)=O | 7.47 | 8.13 | 7.73 | – |
| O=S(=O)(NC[C@@H]1CCC[C@@]2(S(=O)(=O)c3ccc(Cl)cc3)c3c(F)ccc(F)c3OC[C@@H]12)N1CCCC1 | 8.48 | 8.52 | 8.30 | – |
| CN1CCN(C[C@@H]2CCC[C@@]3(S(=O)(=O)c4ccc(C(F)(F)F)cc4)c4c(F)ccc(F)c4OC[C@@H]23)S1(=O)=O | 7.17 | 7.89 | 7.64 | – |
| O=S(=O)(NC[C@@H]1CCC[C@@]2(S(=O)(=O)c3ccc(C(F)(F)F)cc3)c3c(F)ccc(F)c3OC[C@@H]12)C(F)(F)F | 7.38 | 7.73 | 7.39 | Papp [4]: 23 ×10⁻⁶ cm/s; Activity [5]: inactive; IC50 (Cytochrome P450 3A4): > 30000 nM; AUC at 6 h [6]: 702 ng·h/mL; concentration at 6 h [7]: 91 ng/g; Kp [8]: 1.01; inhibition in vivo at 10 mg/kg (Mus musculus [10]): 101%; inhibition in vivo at 10 mg/kg (Mus musculus [11]): 71%; inhibition (INH) [9]: Not Active; fraction unbound (Homo sapiens): 0.001 |

— ChEMBL document CHEMBL1158621, “Tricyclic sulfones as orally active gamma-secretase inhibitors: synthesis and structure-activity relationship studies” (Bioorg Med Chem Lett, 2010)
